Assay outcomes as filed in PubChem BioAssay.
This is a sample that favours compounds with a hit; in the whole collection about 5.8% have one here.
IDH1 R132H inh = IDH1 R132H (human) inhibition; 70,000 compounds, 0.18% hits; O75874; IDH1 R132H reductase, diaphorase/resazurin fluorescence, 60 min; inhibition, % at 10 µM; in the data active means inhibition above about 34%; inconclusive means no clear call, values can overlap the other calls; inactive means below about 11%
Target sequence (O75874 whole entry R132H): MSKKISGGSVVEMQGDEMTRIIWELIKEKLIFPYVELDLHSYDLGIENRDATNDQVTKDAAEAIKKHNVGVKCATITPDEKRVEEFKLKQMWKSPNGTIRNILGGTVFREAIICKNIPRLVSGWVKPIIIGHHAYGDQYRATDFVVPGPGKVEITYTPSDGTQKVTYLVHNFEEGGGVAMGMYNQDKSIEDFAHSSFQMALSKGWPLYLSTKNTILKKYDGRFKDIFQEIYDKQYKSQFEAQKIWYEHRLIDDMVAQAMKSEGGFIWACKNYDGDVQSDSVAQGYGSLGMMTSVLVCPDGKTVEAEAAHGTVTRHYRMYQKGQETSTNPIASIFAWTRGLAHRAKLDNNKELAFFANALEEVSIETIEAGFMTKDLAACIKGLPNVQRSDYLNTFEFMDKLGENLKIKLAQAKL
KDM4C inh = inhibitors of human demethylase GASC-1 KDM4C; Q9H3R0; GST-KDM4C 2-372, H3K9me3 peptide, LANCE TR-FRET; inhibition, % at 12.5 µM; 96,000 compounds, 0.15% hits;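 active means mean replicate inhibition above about 25%, with at least 55% of replicates also reaching it, limit read from the data, passing the limit was not always enough; inconclusive means only one of those two conditions met; inactive means neither condition met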
Target sequence (Q9H3R0 2-372 limits assumed): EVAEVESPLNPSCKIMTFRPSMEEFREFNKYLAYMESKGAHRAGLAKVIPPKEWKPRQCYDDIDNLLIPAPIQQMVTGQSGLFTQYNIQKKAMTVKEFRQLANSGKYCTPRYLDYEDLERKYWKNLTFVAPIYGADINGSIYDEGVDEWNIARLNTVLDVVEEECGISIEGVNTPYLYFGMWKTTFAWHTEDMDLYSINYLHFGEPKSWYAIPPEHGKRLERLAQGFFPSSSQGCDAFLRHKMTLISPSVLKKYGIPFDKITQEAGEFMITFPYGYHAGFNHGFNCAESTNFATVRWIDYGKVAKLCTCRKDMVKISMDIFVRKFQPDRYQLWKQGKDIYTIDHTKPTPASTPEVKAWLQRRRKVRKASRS
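reagent = H3K9me3 peptide substrate, Fe(II), 2-oxoglutarate | system = GST-tagged GASC-1 (JMJD2C) catalytic fragment, aa 2-372 | amount = enzyme final amount 10 nM | read-out = Fall in 671/618 emission ratio as inhibition | medium = HEPES buffer, pH 7.5, plus ascorbate | schedule = 30 min reaction, 60 min detection, RT | measured by = LANCE TR-FRET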
Tcruzi prolif = T. cruzi proliferation inhibition. T. cruzi beta-gal in NIH3T3, GalScreen luminescence, 90 h. inhibition, % at 8.34 µM. 77,000 compounds, 5.9% hits. AID 624255;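 active means mean inhibition above about 93%, with at least 55% of replicates each passing it, limit read from the data, passing the limit was not always enough; inconclusive means only one of those two conditions holds; inactive means neither condition holds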
Pf Dd2 growth = P. falciparum Dd2 growth inhibition | 94,000 compounds, 2.3% hits | SYBR Green, 72 h; hits give low values | activity change, % at 10 µM; in the data active means activity change below about -80%; inconclusive means no clear call, values can overlap the other calls
Each line names hits and unclear results; the compound was inactive in the other large screens; ! = not confirmed by another sample.

COc1ccc2c3c([nH]c2c1)[C@@H](CO)N(Cc1cccc(F)c1)CC31CCN(Cc2ccccn2)CC1	Pf Dd2 growth -92 (no result: IDH1 R132H inh, Tcruzi prolif)
CC(NS(=O)(=O)c1ccccc1)C(=O)Nc1ccccc1F (stereo not given)	none (no result: KDM4C inh, Tcruzi prolif, Pf Dd2 growth)
CC(=O)NCCc1c(C(=O)O)[nH]c2ccc(C(C)=O)cc12	none (no result: KDM4C inh, Tcruzi prolif, Pf Dd2 growth)
COc1ccc2c3c([nH]c2c1)[C@@H](CO)N(Cc1nccs1)CC31CCN(Cc2nccs2)CC1	Pf Dd2 growth -90 (no result: IDH1 R132H inh, Tcruzi prolif)
O=C(c1ccccc1F)N1CC[C@@H]2[C@H]1c1cc(-c3ccc(F)cc3)ccc1N[C@@H]2CO	none (no result: IDH1 R132H inh)
C[C@@H]1CCCCO[C@@H](CN(C)Cc2ccc(C(F)(F)F)cc2)[C@@H](C)CN([C@@H](C)CO)C(=O)c2cc(NC(=O)c3ccncc3)ccc2O1	none
CC(C)Cc1cnc(CCC(N)=O)c(=O)[nH]1	none (no result: KDM4C inh, Tcruzi prolif, Pf Dd2 growth)
C[C@@H]1CN([C@@H](C)CO)S(=O)(=O)c2ccc(-c3ccncc3)cc2O[C@H]1CN(C)Cc1ccc(Oc2ccccc2)cc1	Pf Dd2 growth -86
COc1ccc(C#Cc2ccc3c(c2)O[C@H](CN(C)S(=O)(=O)c2ccccc2F)[C@H](C)CN([C@@H](C)CO)S3(=O)=O)cc1	none (no result: Tcruzi prolif)
COc1ccc2c3c(n(C)c2c1)[C@H](CO)N(Cc1cccc(F)c1)CC31CCN(C(=O)Cc2ccccc2)CC1	Pf Dd2 growth -83 (no result: IDH1 R132H inh, Tcruzi prolif)
CNC[C@H]1Oc2cc(C#Cc3cccc(F)c3)ccc2S(=O)(=O)N([C@@H](C)CO)C[C@@H]1C	none
Cc1ccc2nc(N3CCNCC3)c(-n3nc(C)cc3C)nc2c1	none (no result: KDM4C inh, Tcruzi prolif, Pf Dd2 growth)
CCCCC(CC)C(=O)Nc1cc(OC)ccc1OC (stereo not given)	none (no result: KDM4C inh, Tcruzi prolif, Pf Dd2 growth)
C[C@@H]1CCCCO[C@H](CN(C)C(=O)Nc2ccc(C(F)(F)F)cc2)[C@@H](C)CN([C@@H](C)CO)C(=O)c2cc(NS(=O)(=O)c3ccc(F)cc3)ccc2O1	Pf Dd2 growth -84
C[C@H]1CN([C@@H](C)CO)C(=O)c2c(c3ccccc3n2C)-c2ccccc2CO[C@H]1CN(C)C(=O)Nc1cccc(Cl)c1Cl	Pf Dd2 growth -91 (no result: IDH1 R132H inh, Tcruzi prolif)
COc1ccc(S(=O)(=O)Nc2ccc3c(c2)C(=O)N([C@@H](C)CO)C[C@H](C)[C@H](CN(C)C(=O)NC2CCCCC2)OCCCC[C@@H](C)O3)cc1	Pf Dd2 growth -88 (no result: IDH1 R132H inh)
C[C@@H]1CN([C@H](C)CO)C(=O)c2cc(NC(=O)NC3CCCCC3)ccc2O[C@@H](C)CCCCO[C@@H]1CN(C)S(=O)(=O)c1cccs1	Pf Dd2 growth -84
C[C@H](CO)N1C[C@H](C)[C@@H](CN(C)Cc2cncnc2)Oc2ncc(/C=C/c3ccccc3)cc2C1=O	IDH1 R132H inh 79, KDM4C inh 52
C[C@H]1CCCCO[C@@H](CN(C)C(=O)Nc2ccc(C(F)(F)F)cc2)[C@@H](C)CN([C@@H](C)CO)C(=O)c2cc(NS(=O)(=O)c3ccc(F)cc3)ccc2O1	none (no result: IDH1 R132H inh)
NC(=O)c1c(NC(=O)COc2cccc(C(F)(F)F)c2)sc2c1CCC2	none (no result: KDM4C inh, Tcruzi prolif, Pf Dd2 growth)
CC(=O)c1ccc(NC(=O)CSc2nnc(-c3cccs3)n2-c2ccccc2)cc1	none (no result: KDM4C inh, Tcruzi prolif, Pf Dd2 growth)
C[C@@H]1CN([C@@H](C)CO)C(=O)c2cc(NC(=O)Nc3ccc(C(F)(F)F)cc3)ccc2O[C@@H]1CN(C)CC1CCCCC1	Pf Dd2 growth -83
Cc1ccc(-c2ccc(C3[C@@H]4CN(Cc5cccnc5)C[C@H]3N4)cc2)cc1 (stereo not given in full)	Pf Dd2 growth -91! (no result: IDH1 R132H inh, Tcruzi prolif)
COc1ccc([N+](=O)[O-])cc1CSc1nnc(-c2ccccc2)n1-c1ccccc1	none (no result: KDM4C inh, Tcruzi prolif, Pf Dd2 growth)
C[C@@H]1CCCCO[C@@H](CN(C)C(=O)Nc2ccc(F)cc2)[C@H](C)CN([C@H](C)CO)C(=O)c2cc(NC(=O)Nc3ccccc3)ccc2O1	Tcruzi prolif 112 (no result: IDH1 R132H inh)
C[C@H]1CN([C@@H](C)CO)S(=O)(=O)c2ccc(C#Cc3ccccc3F)cc2O[C@@H]1CN(C)C(=O)Cc1ccncc1	none (no result: Tcruzi prolif)
C[C@@H]1CN([C@H](C)CO)C(=O)c2cc(NC(=O)C3CCCCC3)ccc2O[C@@H](C)CCCCO[C@@H]1CN(C)S(=O)(=O)c1cccs1	Pf Dd2 growth -84 (no result: IDH1 R132H inh)
C[C@@H]1CN([C@H](C)CO)C(=O)c2cc(/C=C/c3ccccc3)cnc2O[C@@H]1CN(C)C(=O)C1CC1	Pf Dd2 growth -86 (no result: IDH1 R132H inh, Tcruzi prolif)
CO[C@H]1CN(C)C(=O)c2cc(NC(C)=O)ccc2OC[C@@H](C)N(C(=O)CC2CC2)C[C@H]1C	IDH1 R132H inh 85, KDM4C inh 38
COc1cccc(S(=O)(=O)N2CCC3(CC2)CN[C@@H](CO)c2[nH]c4cc(OC)ccc4c23)c1	Pf Dd2 growth -92 (no result: IDH1 R132H inh, Tcruzi prolif)
Cc1cc(C)cc(N(C(C)C(=O)Nc2cccc3ccccc23)S(C)(=O)=O)c1 (stereo not given)	none (no result: KDM4C inh, Tcruzi prolif, Pf Dd2 growth)
CCC(=O)N1CCC2(CC1)CN(S(=O)(=O)c1ccccc1)[C@@H](CO)c1[nH]c3cc(OC)ccc3c12	Pf Dd2 growth -92 (no result: IDH1 R132H inh, Tcruzi prolif)
COc1cccc(CN2C[C@@H]3N[C@H](C2)C3c2ccc(-c3ccncc3)cc2)c1 (stereo not given in full)	Pf Dd2 growth -89! (no result: IDH1 R132H inh, Tcruzi prolif)
C[C@@H]1CCCCO[C@H](CN(C)C(=O)NC2CCCCC2)[C@@H](C)CN([C@@H](C)CO)C(=O)c2cc(NC(=O)Nc3ccc(C(F)(F)F)cc3)ccc2O1	Pf Dd2 growth -83
COc1ccc(NC(=O)N2CCCCN3[C@H](CO)[C@H](c4ccc(-c5ccccc5C)cc4)[C@H]3C2)cc1	none (no result: IDH1 R132H inh)
COc1ccc2c(c1)c(=O)oc1c(C)c(OCC(=O)NCC3CCCO3)ccc12 (stereo not given)	none (no result: KDM4C inh, Tcruzi prolif, Pf Dd2 growth)
COc1ccc(C#Cc2ccc3c(c2)[C@@H]2[C@@H](CCN2C(=O)C2CC2)[C@H](CO)N3)cc1	Pf Dd2 growth -89 (no result: IDH1 R132H inh, Tcruzi prolif)
C[C@@H]1CCCCO[C@H](CN(C)C(=O)Nc2ccc(F)cc2)[C@H](C)CN([C@H](C)CO)C(=O)c2cc(NC(=O)C3CCCCC3)ccc2O1	Pf Dd2 growth -81 (no result: IDH1 R132H inh)
O=C(Nc1ccc(Cl)cc1)N[C@@H]1CC[C@H](CCn2cc(-c3ccccc3F)nn2)O[C@H]1CO	none
CO[C@H]1CN(C)C(=O)c2cc(NS(C)(=O)=O)ccc2OC[C@H](C)N(C(=O)CC2CC2)C[C@H]1C	IDH1 R132H inh 45
Cc1c(NC(=O)CN(c2ccc(F)c(Cl)c2)S(C)(=O)=O)cccc1[N+](=O)[O-]	none (no result: KDM4C inh, Tcruzi prolif, Pf Dd2 growth)
O=C(C[C@@H]1CC[C@@H]2[C@H](COC[C@H](O)CN2Cc2ccccc2)O1)N[C@@H]1CCN(Cc2ccccc2)C1	none (no result: IDH1 R132H inh)
C[C@@H]1CN([C@@H](C)CO)C(=O)c2cc(NC(=O)C3CCCCC3)ccc2O[C@@H](C)CCCCO[C@@H]1CN(C)C(=O)Nc1cccc2ccccc12	Pf Dd2 growth -89 (no result: IDH1 R132H inh)
